KDM4C inh = blocks human GASC-1 (KDM4C) demethylase activity. GST-KDM4C 2-372, H3K9me3 peptide, LANCE TR-FRET. inhibition, % at 12.5 µM. Q9H3R0. hit rate 0.15% among 96,000;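 active means mean replicate inhibition above about 25%, with at least 55% of replicates also reaching it, limit read from the data, passing the limit was not always enough; inconclusive means only one of those two conditions met; inactive means neither condition met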
Target sequence (Q9H3R0 2-372 limits assumed): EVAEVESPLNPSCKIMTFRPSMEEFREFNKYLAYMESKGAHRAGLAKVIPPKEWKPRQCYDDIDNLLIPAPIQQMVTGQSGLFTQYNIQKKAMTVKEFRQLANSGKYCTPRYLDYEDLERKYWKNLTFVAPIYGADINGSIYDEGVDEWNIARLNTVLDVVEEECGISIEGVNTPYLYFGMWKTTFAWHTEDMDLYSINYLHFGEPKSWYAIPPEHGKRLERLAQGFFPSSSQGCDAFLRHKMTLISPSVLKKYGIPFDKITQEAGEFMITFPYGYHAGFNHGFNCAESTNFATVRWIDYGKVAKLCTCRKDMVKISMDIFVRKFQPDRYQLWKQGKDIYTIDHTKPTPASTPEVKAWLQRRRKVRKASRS
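System – N-terminal GST-fused human GASC-1 (KDM4C) fragment, residues 2-372 · Input – enzyme final amount 10 nM · Technique – LANCE TR-FRET, Eu antibody, ULight-streptavidin, EDTA, ex 340 nm, em 618/671 nm · Medium – HEPES buffer, pH 7.5, plus ascorbate · Incubation – enzyme reaction 30 min, then detection 60 min, both room temperature · Reagent – H3K9me3 peptide with Fe(II)/2OG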
IDH1 R132H inh = IDH1 R132H (human) inhibition; O75874; IDH1 R132H reductase, diaphorase/resazurin fluorescence, 60 min; inhibition, % at 10 µM; hit rate 0.18% among 70,000; in the data active means inhibition above about 34%; inconclusive means no clear call, values can overlap the other calls; inactive means below about 11%
Target sequence (O75874 whole entry R132H): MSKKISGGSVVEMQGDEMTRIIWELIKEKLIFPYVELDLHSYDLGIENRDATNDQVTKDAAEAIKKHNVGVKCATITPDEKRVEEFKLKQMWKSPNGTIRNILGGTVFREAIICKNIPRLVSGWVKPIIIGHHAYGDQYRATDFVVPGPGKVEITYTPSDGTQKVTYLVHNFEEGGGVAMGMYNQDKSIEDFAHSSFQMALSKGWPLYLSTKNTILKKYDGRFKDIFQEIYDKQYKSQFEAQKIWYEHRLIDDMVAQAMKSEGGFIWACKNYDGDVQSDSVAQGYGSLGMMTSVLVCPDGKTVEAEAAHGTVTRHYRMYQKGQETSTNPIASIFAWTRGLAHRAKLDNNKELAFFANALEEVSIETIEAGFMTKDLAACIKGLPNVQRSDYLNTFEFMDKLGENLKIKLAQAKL
T cruzi growth-1 = inhibitors of T. cruzi proliferation. inhibition, % at 8.34 µM. AID 624255. T. cruzi beta-gal in NIH3T3, GalScreen luminescence, 90 h. hit rate 5.9% among 77,000;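 active means mean inhibition above about 93%, with at least 55% of replicates each passing it, limit read from the data, passing the limit was not always enough; inconclusive means only one of those two conditions holds; inactive means neither condition holds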
T cruzi growth-2 = inhibitors of T. cruzi proliferation; shares compounds with T cruzi growth-1; T. cruzi beta-gal in NIH3T3, GalScreen luminescence, 90 h; inhibition, % at 8.35 µM; hit rate 72% among 5,600;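 active means mean replicate inhibition above about 95% and at least 55% of replicates individually reaching it, limit read from the data; inconclusive means only one of the two criteria is met; inactive means neither criterion is met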
T cruzi growth-3 = blocks T. cruzi growth in NIH3T3 host cells | shares compounds with T cruzi growth-1 | inhibition, % at 2.09 µM | T. cruzi beta-gal in NIH3T3, GalScreen luminescence, 90 h | hit rate 21% among 5,600;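 active means mean inhibition above about 95%, with at least 55% of replicates also reaching it, limit read from the data; inconclusive means meets just one of the two conditions; inactive means meets neither condition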
3T3 cytotox = kills mouse NIH/3T3 fibroblasts | shares compounds with T cruzi growth-1 | NIH/3T3 viability, CellTiter-Glo ATP luminescence, 90 h | cytotoxicity (signal decrease), % at 8.35 µM | hit rate 14% among 5,600 | AID 651742;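 active means mean signal decrease across replicates above about 35% based on untreated-well scatter, with enough replicates individually passing, limit read from the data; inconclusive means no rule stated though some were filed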
3T3 cytotox 2 = NIH/3T3 (mouse) viability loss; shares compounds with T cruzi growth-1; inhibition, % at 24.9 µM; hit rate 56% among 5,600; NIH/3T3 viability, CellTiter-Glo ATP luminescence, 90 h;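 active means mean loss of cell viability signal at or above a set limit, and enough replicates individually reaching it; inconclusive means meets only the mean limit or only the replicate share; inactive means meets neither condition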
Each line names hits and unclear results; the compound was inactive in the other large screens (follow-up assays come after a bar, where shown). This excerpt belongs to a sample that is enriched for hits.

Cc1ccc(S(=O)(=O)NCC[C@H]2CC[C@@H](NC(=O)c3cccc(F)c3)[C@H](CO)O2)cc1	none
N#Cc1ccc(-c2ccc([C@@H]3[C@H]4CN(S(=O)(=O)c5ccccc5)CCCCN4[C@H]3CO)cc2)cc1	T cruzi growth-1 101 (no result: IDH1 R132H inh) | T cruzi growth-2 103 | T cruzi growth-3 inactive | 3T3 cytotox inactive | 3T3 cytotox 2 29
Cc1ccc(S(=O)(=O)Nc2ccc3c(c2)C(=O)N([C@H](C)CO)C[C@H](C)[C@@H](CN(C)S(=O)(=O)c2ccc(Cl)cc2)OCCCC[C@@H](C)O3)cc1	T cruzi growth-1 108 | T cruzi growth-2 106 | T cruzi growth-3 inactive | 3T3 cytotox inactive | 3T3 cytotox 2 45
C[C@@H]1CN([C@@H](C)CO)S(=O)(=O)c2ccc(-c3cccc(F)c3)cc2O[C@H]1CN(C)C(=O)Nc1cc(F)ccc1F	T cruzi growth-1 115 | T cruzi growth-2 101 | T cruzi growth-3 inactive | 3T3 cytotox 51 | 3T3 cytotox 2 57
C[C@@H]1CCCCO[C@H](CN(C)C(=O)Nc2ccc(C(F)(F)F)cc2)[C@H](C)CN([C@@H](C)CO)C(=O)c2cc(NC(=O)CCC(F)(F)F)ccc2O1	none (no result: IDH1 R132H inh)
COc1ccc(S(=O)(=O)Nc2ccc3c(c2)C(=O)N([C@@H](C)CO)C[C@@H](C)[C@H](CN(C)C(=O)Nc2ccc(C(F)(F)F)cc2)OCCCC[C@H](C)O3)cc1	none (no result: IDH1 R132H inh)
Cc1ccccc1S(=O)(=O)N1CCCCN2[C@H](C1)[C@@H](c1ccc(C#CCN(C)C)cc1)[C@@H]2CO	none (no result: IDH1 R132H inh)
COc1cccc(C#Cc2cnc3c(c2)C(=O)N([C@@H](C)CO)C[C@@H](C)[C@H](CN(C)C(=O)C2CCCCC2)O3)c1	T cruzi growth-1 85.4 | T cruzi growth-2 100.0 | T cruzi growth-3 inactive | 3T3 cytotox inactive | 3T3 cytotox 2 100.5
C[C@@H]1CN([C@H](C)CO)S(=O)(=O)c2ccc(C#Cc3ccc(F)cc3)cc2O[C@H]1CN(C)S(=O)(=O)c1ccc(F)cc1	T cruzi growth-1 109.8 | T cruzi growth-2 98.1 | T cruzi growth-3 110.1 | 3T3 cytotox 40.7 | 3T3 cytotox 2 54.9
C[C@H]1CN([C@@H](C)CO)S(=O)(=O)c2ccc(-c3cccc(F)c3)cc2O[C@@H]1CN(C)S(=O)(=O)c1ccc(F)cc1	T cruzi growth-1 127 (no result: IDH1 R132H inh) | T cruzi growth-2 105 | T cruzi growth-3 104 | 3T3 cytotox 57 | 3T3 cytotox 2 38
COCC#Cc1ccc2c(c1)O[C@H](CN(C)S(=O)(=O)c1ccc(F)cc1)[C@@H](C)CN([C@H](C)CO)S2(=O)=O	none
Cc1ccc(S(=O)(=O)Nc2ccc3c(c2)C(=O)N([C@H](C)CO)C[C@H](C)[C@@H](CN(C)CC2CCCCC2)OCCCC[C@H](C)O3)cc1	none (no result: IDH1 R132H inh)
O=C(c1cccc(F)c1)N1CC[C@@H]2[C@H]1c1cc(C#Cc3cccc(F)c3)ccc1N[C@@H]2CO	T cruzi growth-1 102.9 (no result: IDH1 R132H inh) | T cruzi growth-2 104.2 | T cruzi growth-3 inactive | 3T3 cytotox inactive | 3T3 cytotox 2 106.0
COc1ccc(CC(=O)n2nc(-c3ccc(Cl)cc3)nc2NCc2ccco2)cc1OC	none (no result: KDM4C inh, T cruzi growth-1)
COC(=O)C(CC(=O)c1ccc(Br)cc1)n1cncn1 (stereo unspecified)	none (no result: KDM4C inh, T cruzi growth-1)
C[C@@H]1CCCCO[C@@H](CN(C)C)[C@@H](C)CN([C@H](C)CO)C(=O)c2cc(NC(=O)Nc3ccc(F)cc3)ccc2O1	none
COc1cccc(-c2ccc([C@@H]3[C@@H](CO)N4CCCCN(C(=O)NC(C)C)C[C@@H]34)cc2)c1	T cruzi growth-1 100 (no result: IDH1 R132H inh) | T cruzi growth-2 102 | T cruzi growth-3 inactive | 3T3 cytotox inactive | 3T3 cytotox 2 inconclusive
Cc1ccc(N(CC(N)=O)S(=O)(=O)c2ccc(F)cc2)cc1	none (no result: KDM4C inh, T cruzi growth-1)
COc1cc2c(cc1NC(=O)CCOc1ccc(C)cc1)oc1ccccc12	none (no result: KDM4C inh, T cruzi growth-1)
COc1cccc(CNC(=O)[C@@H]2[C@@H](CO)[C@@H]3Cn4c(cccc4=O)[C@H]2N3C(=O)C2CCCCC2)c1	T cruzi growth-1 96 (no result: IDH1 R132H inh) | T cruzi growth-2 inactive | T cruzi growth-3 inactive | 3T3 cytotox inactive | 3T3 cytotox 2 inactive
O=C(N/N=C/c1ccc(-c2cccc(Cl)c2)o1)c1ccccc1O	none (no result: KDM4C inh, T cruzi growth-1)
Cc1ccc(-c2nc3ccccc3s2)cc1NC(=O)COc1cccc(C)c1C	none (no result: KDM4C inh, T cruzi growth-1)
COc1cc(OC)c(O[C@@H]2O[C@H](COC(=O)c3cc(O)c(O)c(O)c3)[C@@H](O)[C@H](O)[C@H]2O)c(OC)c1	none (no result: KDM4C inh, T cruzi growth-1)
COc1ccc(CN(C)C[C@H]2Oc3c(NC(=O)Nc4ccc(OC)cc4)cccc3C(=O)N([C@@H](C)CO)C[C@H]2C)cc1	none
CS(=O)(=O)N(CC(=O)Nc1cccc(Br)c1)c1ccc(F)c(Cl)c1	none (no result: KDM4C inh, T cruzi growth-1)
Cc1ccc(S(=O)(=O)Nc2ccc3c(c2)C(=O)N([C@@H](C)CO)C[C@H](C)[C@@H](CN(C)C(=O)NC(C)C)OCCCC[C@@H](C)O3)cc1	none (no result: T cruzi growth-1)
O=C(Nc1ccc(C(F)(F)F)cc1)N[C@H]1CC[C@@H](CCNC(=O)c2ccccc2F)O[C@H]1CO	T cruzi growth-1 139 | T cruzi growth-2 inactive | T cruzi growth-3 inactive | 3T3 cytotox inactive | 3T3 cytotox 2 inactive
C[C@H]1CCCCO[C@H](CN(C)CC2CCCCC2)[C@@H](C)CN([C@@H](C)CO)C(=O)c2cc(NC(=O)Nc3ccc(F)cc3)ccc2O1	T cruzi growth-1 115.3 | T cruzi growth-2 97.2 | T cruzi growth-3 113.9 | 3T3 cytotox 47.1 | 3T3 cytotox 2 103.1
C[C@@H]1CN([C@@H](C)CO)C(=O)c2cc(C#CC3CCCCC3)cnc2O[C@@H]1CN(C)C(=O)NC1CCCC1	T cruzi growth-1 100 | T cruzi growth-2 107 | T cruzi growth-3 inactive | 3T3 cytotox inactive | 3T3 cytotox 2 100
C[C@H]1CN([C@@H](C)CO)C(=O)c2cccc(NC(=O)Nc3cccc4ccccc34)c2O[C@@H]1CN(C)C(=O)Nc1ccccc1	none
Cc1ccc(S(=O)(=O)Nc2ccc3c(c2)C(=O)N([C@@H](C)CO)C[C@@H](C)[C@H](CN(C)S(=O)(=O)c2ccc(C)cc2)OCCCC[C@H](C)O3)cc1	T cruzi growth-1 inconclusive (no result: IDH1 R132H inh) | T cruzi growth-2 106 | T cruzi growth-3 inactive | 3T3 cytotox inactive | 3T3 cytotox 2 58
C[C@H](CO)N1C[C@H](C)[C@@H](CN(C)C)Oc2cc(C#Cc3ccccn3)ccc2S1(=O)=O	none (no result: T cruzi growth-1)
CN1C(=O)c2cc(NS(C)(=O)=O)ccc2OC[C@H]2O[C@@H](CC(=O)O)CC[C@H]21	none (no result: IDH1 R132H inh)
COc1ccccc1C#Cc1ccc2c(c1)[C@H]1[C@H](CCN1C(=O)c1ccccc1)[C@H](CO)N2	T cruzi growth-1 100 (no result: IDH1 R132H inh) | T cruzi growth-2 106 | T cruzi growth-3 inactive | 3T3 cytotox inactive | 3T3 cytotox 2 83

Screening results as filed in PubChem.
